Test [1] deals with Human immunodeficiency virus type 1 reverse transcriptase (Human immunodeficiency virus 1, UniProt Q72547). Kind of test: In vitro for inhibition of HIV-1 reverse transcriptase.
Test [2] deals with Human immunodeficiency virus type 1 reverse transcriptase (Human immunodeficiency virus 1) (UniProt Q72547). Kind of test: In vitro for inhibition of HIV-1 reverse transcriptase at 1 uM. In a few lines: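 Compounds were first screened as percent enzyme inhibition at a single 1 μM concentration. IC50 was not determined for compounds giving under 35% inhibition at 1 μM.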

This note sets out measurements from ChEMBL document CHEMBL1128303, “Novel non-nucleoside inhibitors of HIV-1 reverse transcriptase. 3. Dipyrido[2,3-b:2',3'-e]diazepinones” (J Med Chem, 1995).

The IC50 is the midpoint of a concentration-inhibition curve. The inhibition is the drop in the measured response relative to a control, in per cent. A low value points to a weak effect.

Take `CCN1c2cc(Br)cnc2N(C)C(=O)c2cccnc21`: in test [1], half-maximal inhibition (IC50) was put at 550 nM.

In turn, `CCN1c2ccc(C)nc2N(C)C(=O)c2cccnc21` gave a half-maximal inhibitory concentration (IC50) in test [1] of 1760 nM.

Regarding `CCN1c2cc(Br)c(Br)nc2N(C)C(=O)c2cccnc21`, the inhibition in test [2] is below 35%.

`CCN1c2ccc([N+](=O)[O-])nc2N(C)C(=O)c2cccnc21` came in with an inhibition in test [2] below 35%.

In test [1], `CN1C(=O)c2cccnc2N(C2CC2)c2nc(Cl)ccc21` displayed a 50% inhibitory concentration (IC50) of 90 nM.

Compound `CCN1c2ncccc2C(=O)N(C)c2cc([N+](=O)[O-])cnc21` had an inhibition in test [2] below 35%.

In test [2], `CCN1c2ncccc2C(=O)N(C)c2nccc(C)c21` came in with an inhibition below 35%.

Take `CCN1c2cccnc2N(C)C(=O)c2cccnc21`: half-maximal inhibition in test [1] (IC50) was put at 1300 nM.

In test [1], `CCN1c2cc(C)c(C)nc2N(C)C(=O)c2cc(N)cnc21` displayed a half-inhibitory concentration (IC50) of 150 nM.

In test [1], `CN1C(=O)c2cccnc2N(C2CC2)c2ccc(Cl)nc21` displayed an IC50 of 1000 nM.

In turn, `CCN1c2cccnc2N(C)C(=O)c2ccc(C)nc21` returned an inhibition in test [2] below 35%.

Consider `CCN1c2ncccc2C(=O)N(C)c2ccc(-c3cccc(N)c3)nc21`, for which the IC50 in test [1] was found to be 70 nM.

For the compound `CN1C(=O)c2cccnc2N(C2CC2)c2cc(Cl)cnc21`, the IC50 in test [1] was found to be 760 nM.

For the compound `CCN1c2cc(C)c(C)nc2N(C)C(=O)c2cccnc21`, 190 nM corresponded to half-maximal inhibition in test [1] (IC50).

The compound `CN1C(=O)c2cccnc2N(C2CC2)c2ncc(Cl)cc21` showed an IC50 in test [1] of 290 nM. Compared with the last compound, the IC50 is about 1.5-fold higher.

Consider `CCN1c2ncc(N)cc2C(=O)N(C)c2cccnc21`, for which, in test [1], the IC50 came to 130 nM.

`CCN1c2nc(C)ccc2C(=O)N(C)c2cccnc21` returned an IC50 in test [1] of 1000 nM.

In test [2], `CCN1c2cc(-c3cccc(N)c3)cnc2N(C)C(=O)c2cccnc21` came in with an inhibition below 35%.

On to `CCN1c2ncc(Br)cc2C(=O)N(C)c2cccnc21`, for which, in test [1], the midpoint of inhibition, the IC50, lay at 1300 nM.

As for `CCN1c2cccnc2N(C)C(=O)c2cc(Br)cnc21`, the inhibition in test [2] is below 35%.

For the compound `CCN1c2cccnc2N(C)C(=O)c2cc(N)cnc21`, in test [1], the IC50 was found to be 280 nM.
